Tests used:
[1] = target: T1, Prostaglandin G/H synthase 2 (Homo sapiens) (UniProt P35354); assay: Inhibition of COX2-induced PGE2 production in human A549 cells assessed as PGE2 level at 30 uM by ELISA (reference value: 57 +/- 4 pg/ml); assay type: cell-based
T1 sequence (whole entry): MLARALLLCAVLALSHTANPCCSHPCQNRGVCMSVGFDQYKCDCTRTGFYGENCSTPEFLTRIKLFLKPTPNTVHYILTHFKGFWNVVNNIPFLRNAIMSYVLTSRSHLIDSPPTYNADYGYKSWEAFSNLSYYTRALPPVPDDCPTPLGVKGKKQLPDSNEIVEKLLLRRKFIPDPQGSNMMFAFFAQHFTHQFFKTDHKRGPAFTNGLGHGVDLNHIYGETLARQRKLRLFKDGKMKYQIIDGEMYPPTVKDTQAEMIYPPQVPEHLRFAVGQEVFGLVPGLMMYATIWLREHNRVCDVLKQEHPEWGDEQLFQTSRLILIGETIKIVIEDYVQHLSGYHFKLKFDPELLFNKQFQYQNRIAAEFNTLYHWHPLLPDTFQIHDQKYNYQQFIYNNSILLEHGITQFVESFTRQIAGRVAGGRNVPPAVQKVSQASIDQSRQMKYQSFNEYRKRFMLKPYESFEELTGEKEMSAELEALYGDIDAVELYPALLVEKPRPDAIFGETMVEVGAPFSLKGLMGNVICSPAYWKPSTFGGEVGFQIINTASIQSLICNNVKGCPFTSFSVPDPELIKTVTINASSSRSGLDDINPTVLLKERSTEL
In short: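 A549 NSCLC cells treated with compounds at 30 μM; prostaglandin E2 released via COX quantified by ELISA, reported as pg/mL; mean ± S.D. of 3 determinations each repeated in duplicate; Student's t-test for significance.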

[2] = target: T1, Prostaglandin G/H synthase 2 (Homo sapiens); assay: Inhibition of COX2-induced PGE2 production in human A549 cells assessed as PGE2 level at 4 uM by ELISA (reference value: 126 +/- 17 pg/ml); assay type: cell-based
In short: (§1)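 COX-derived PGE2 released by A549 cells, measured by ELISA in pg/mL. Test concentrations 4 or 90 μM; combination wells got aspirin + Tempol at 90 μM each. Mean ± S.D. of 3 determinations, each in duplicate; Student's t-test.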

661W [3] = assay: Antioxidant activity in mouse 661W cells assessed as inhibition of antimycin-induced mitochondrial ROS production at 100 uM by fluorescence assay relative to control; assay type: functional
661W [4] = assay: Antioxidant activity in mouse 661W cells assessed as inhibition of antimycin-induced mitochondrial ROS production at 10 uM by fluorescence assay relative to control; assay type: functional
661W [5] = assay: Antioxidant activity in mouse 661W cells assessed as inhibition of antimycin-induced mitochondrial ROS production at 50 uM by fluorescence assay relative to control; assay type: functional
NCI-H1299 [6] = assay: Growth inhibition of human NCI-H1299 cells assessed as cell growth at 90 uM by MTT assay relative to control; assay type: functional; conditions: read-out: Activity
In short: (§2)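 NCI-H1299 cell growth by MTT assay, tested at 18–900 μM; combination wells got aspirin + Tempol at equal concentration. Given as % growth. Mean ± S.D. of 3 experiments, each run in duplicate; Student's t-test.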

NCI-H1299 [7] = assay: Growth inhibition of human NCI-H1299 cells assessed as cell growth at 900 uM by MTT assay relative to control; assay type: functional; conditions: read-out: Activity; in short: as §2
[8] = target: T1, Prostaglandin G/H synthase 2 (Homo sapiens); assay: Inhibition of COX2-induced PGE2 production in human A549 cells assessed as PGE2 level at 90 uM by ELISA; assay type: cell-based; in short: as §1
NCI-H1299 [9] = assay: Growth inhibition of human NCI-H1299 cells assessed as cell growth at 900 uM in presence of tempol by MTT assay relative to control; assay type: functional; conditions: read-out: Activity
In short: (§3)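 NCI-H1299 human NSCLC cells; proliferation measured by MTT assay with compounds at 90 or 900 μM, tested alone or as aspirin plus Tempol combination; growth expressed as % of control; mean ± S.D. of 3 experiments each in duplicate; significance by Student's t-test.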

NCI-H1299 [10] = assay: Growth inhibition of human NCI-H1299 cells assessed as cell growth at 90 uM in presence of tempol by MTT assay relative to control; assay type: functional; conditions: read-out: Activity; in short: as §3
NCI-H1299 [11] = assay: Growth inhibition of human NCI-H1299 cells assessed as cell growth at 900 uM in presence of aspirin by MTT assay relative to control; assay type: functional; conditions: read-out: Activity; in short: as §2
A549 [12] = assay: Effect on basal ROS level in human A549 cells at 100 uM by DCFH-DA staining based fluorescence assay (reference value: 100 +/- 5%); assay type: cell-based; conditions: a549, 100 µM
A549 [13] = assay: Anti-oxidant activity in human A549 cells assessed as inhibition of H2O2-induced ROS production by measuring ROS level at 100 uM by DCFH-DA staining based fluorescence assay (reference value: 194 +/- 13%); assay type: functional; design: scale not given: the % may be the effect or the level left
[14] = target: T1, Prostaglandin G/H synthase 2 (Homo sapiens); assay: Inhibition of COX2-induced PGE2 production in human A549 cells assessed as PGE2 level at 90 uM in presence of aspirin by ELISA (reference value: 126 +/- 17 pg/ml); assay type: cell-based; in short: as §1
NCI-H1299 [15] = assay: Growth inhibition of human NCI-H1299 cells assessed as cell growth at 90 uM in presence of aspirin by MTT assay relative to control; assay type: functional; conditions: read-out: Activity; in short: as §2

CC(=O)Oc1cc2c(cc1C(=O)O)C(C)(C)N([O])C2(C)C
Activity [1]: 52 pg/mL

CC(=O)Oc1ccccc1C(=O)NC1CC(C)(C)N([O])C(C)(C)C1
Activity [2]: 99 pg/mL | Activity [1]: 54 pg/mL

CC(=O)Oc1ccccc1C(=O)Nc1ccc2c(c1)C(C)(C)N([O])C2(C)C
Activity [1]: 45 pg/mL

CC(=O)Oc1ccccc1C(=O)OC1CC(C)(C)N([O])C(C)(C)C1
Activity [2]: 87 pg/mL | Activity [1]: 31 pg/mL

CC1(C)CC(C(=O)Oc2ccccc2C(=O)O)C(C)(C)N1[O] (configuration not stated)
Activity [1]: 34 pg/mL

CC1(C)CC(C(=O)Oc2ccccc2C(=O)OCc2ccccc2)CC(C)(C)N1[O]
Activity [1]: 23 pg/mL

CC1(C)c2cc(O)c(C(=O)O)cc2C(C)(C)N1[O]
Activity [1]: 50 pg/mL

COc1ccc2c(c1)c(CC(=O)Nc1ccc3c(c1)C(C)(C)N([O])C3(C)C)c(C)n2C(=O)c1ccc(Cl)cc1
inhibition (661W [3]): 88.4% | inhibition (661W [4]): 97.6% | inhibition (661W [5]): 82.3% | Activity [1]: 58 pg/mL

CC(=O)Oc1ccccc1C(=O)O [ASPIRIN]
growth at 90 µM (NCI-H1299 [6]): 103% | growth at 900 µM (NCI-H1299 [7]): 49% | Activity [8]: 79 pg/mL | growth at 900 µM (NCI-H1299 [9]): 53% | growth at 90 µM (NCI-H1299 [10]): 102%

CC1=C[C@H](O)CC(C)(C)[C@H]1/C=C/C(C)=C/C=C/C(C)=C/C=C/C=C(C)/C=C/C=C(C)/C=C/C1=C(C)C[C@@H](O)CC1(C)C [LUTEIN]
inhibition at 10 µM (661W [4]): 89.7%

CC1(C)CC(O)CC(C)(C)N1[O] [TEMPOL]
growth at 90 µM (NCI-H1299 [6]): 100% | growth at 900 µM (NCI-H1299 [7]): 98% | Activity [8]: 105 pg/mL | growth at 900 µM (NCI-H1299 [11]): 53% | Activity (A549 [12]): 103% | Activity (A549 [13]): 155% | Activity [14]: 75 pg/mL | growth at 90 µM (NCI-H1299 [15]): 102%

From ChEMBL document CHEMBL4145529, “Design, synthesis and biological evaluation of hybrid nitroxide-based non-steroidal anti-inflammatory drugs” (Eur J Med Chem, 2018)
